Fewer inactive variants are shown than the library holds.
B1: tRNA (parent)
chain: CUCUCGGUAGCCAAGUUGGUUUAAGGCGCAAGACUUUAAUUUAUCACUACGAAAUCUUGAGAUCGGGCGUUCGACUCGCCCCCGGGAGAUUUUUUCCUCGAGCAA

Variants of: B1
Assay: nonsense suppression (GFP-seq) (ratio to wild type); higher = more function; SUP4oc tRNA, yeast GFP reporter sort-seq
How it was run: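 Yeast carrying genome-integrated SUP4oc tRNA variants from a library with ~3% random mutations were grown in raffinose/galactose medium with 80 mg/L adenine. Each strain also carried a galactose-driven GFP ochre reporter and RFP. Cells were sorted into GFP/RFP bins, and each bin was Illumina-sequenced (phred ≥30). Nonsense suppression (GFPSEQ) is the bin median GFP/RFP, weighted by each variant's estimated cell share per bin, relative to wild-type SUP4oc; variants needed ≥100 reads and ≥30 cells.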

Going from CUCUCGGUAGCCAAGUUGGUUUAAGGCGCAAGACUUUAAUUUAUCACUACGAAAUCUUGAAAUGGGGCGUUCGACUCGCCCCCGGGAGAUUUUUUCCUCGAGCAA [G61A C64G] to CUCGCUGUAGCCAAGUUGGUCUAAGGCGCAAGACUUUAAUUUAUCACUACGAAACCUUGAGAUCGGGCGUUCGACUCGGCCCCGGGAGAUUUUUUCCUCGAGCAA [U4G G6U U21C U55C C79G], the nonsense suppression falls from 0.0404 to at most 0.026.

CUCACGGUAGCUAAGUUGGUUUAAGGCGCAAGACUUUAAUUUAUCACUACGAAAUCUUGAGAUCGGGCGUUCGACUCGCCCCCGGGAGAUUUUUUCCUCGAGCAA [U4A C12U] and CUCUCGGUAGCCAAGUUGGUUUAAGUCGCAAGGCUUUAAUUUAUCACUACGAAAUCUUGAGAUCGGGCGUUCGACUCCCCCCCAGGAGAUUUUUUCCUCGAGCAA [G26U A33G G78C G84A] cannot be ordered by nonsense suppression: at most 0.026 for the first, at most 0.026 for the second.

Going from CUCUCGGUAGCCCAGUUGGUUUAAGGCGCAAGACUUUAAUUUAUCACUACGAAAUCUUGAGAUCGGGCGUUCGAGUCGCCCCCGGGAGAUUUUUUCCUCGAGCAA [A13C C75G] to CUAUCGGUAGCCAAGUUGGUUCAAGUCGCAAGACUUUAAUUUAUCACUACGAAAUCUUGAGAUCGGGCGUUCGACUCGCACCCGGGAGAUUUUUUCCUCGAGCAA [C3A U22C G26U C80A], the nonsense suppression falls from 1.15 to at most 0.026.

First: CUCUCGGUAGCCAAGUUGGUUUAAGGCGUAAGACUUUAAUUUAUCACUACGAAAUCUUGAGAUCGGGCGUUCGACUCGUCCCCGGAAGAUUUUUUCCUCGAGCAA [C29U C79U G86A]
Second: CUCACGGUAGCCAAGUUGGUUUAAGGCGCAAGACUUUAAUUUAUCACUACGAAAUCUUGAGAUCGGGCGUUCGACUCGCCCCCGGGAGAUUUUUUCCUCGAGCAA [U4A]
The nonsense suppression of the first is lower: at most 0.026 for the first, 0.693 for the second.

Going from CUCUCGGUAGCCAAGUUGGUUUAAGGCGCAAGACUUUAAUUUAUCACUACGAAAUCUUGAGAUCGGGCGUUUGACUCGCACCCGGGCGAUUUUUUCCUCGAGCAA [C72U C80A A87C] to CUCACGGUAGCCAAGUUGGAUUAAGGCGCAAGACUUUAAUUUAUCACUACGAAAUCUUGAGAUCGGGCGUUCGACUCGCCCCCGGGAGAUUUUUUCCUCGAGCAA [U4A U20A], the nonsense suppression falls from 0.714 to 0.072.

Compared with CUCUCGGUAGCCAAGUUGGUUUAAGGCGCAAGACUUUAAUUUAUCACUACGAAAUCUCGAUACCGGGCGUUCGACUCGCCCCCGGGAGAUUUUUUCCUCGAGCAA [U58C G61U U63C], CUCUCGGUAGCCUAGUUGGUUUAAGGCGCUAGACUUUAAUUUAUCACUACGAAAUCUUGAGAUCGGGCGUUCGACUCGCCCCCGGGAGAUUUUUUCCUCGAGCAA [A13U A30U] is higher in nonsense suppression: at most 0.026 for the first, 0.0763 for the second.

First: CGCUCGGUAGCCUAGUUGGUUUAAGGCGCAAGACUUUAAUUUAUCACUACGAAAUCUUGAGAUCGGGCGUUCGACUCGCCCCCGGGAGAUUUUUUCCUCGAGCAA [U2G A13U]
Second: CUCUCGGUAGCCAAGUUGGUUUAAGGCGCAAGACUUUAAUUUAUCACUACGAAAUCUUGAUACCGGGCGUUCGACUCGCCCCCGGGAGAUUUUUUCCUCGAGCAA [G61U U63C]
The nonsense suppression of the first is lower: 0.0638 for the first, 0.808 for the second.

Compared with CUCUCGGUAGCCAAGUUGGUUUAAGGCGCAAGACUUUAAUUUAUCACUACGAAAUCUUGAGAUCGGGCGUUCGAGUCCCCCCAGGGAGAUUUUUUCCUCGAGCAA [C75G G78C C83A], CUCUCGGUAGCCAAGUGGGUUUAAGGCGCAAGACUUUAAUUUAUCACUACGAAAUCUUGAUAUCGGGCGUUCGACUCGCCCCCGGGAGAUUUUUUCCUCGAGCAA [U17G G61U] is higher in nonsense suppression: at most 0.026 for the first, 0.832 for the second.

Going from CUCUCGGUAGCCAAGUUGGGUUAAGGCGCAAGACUUUAAUUUAUCACUACGAAAUCUUGAUAUCGGGCGUUCGACUCGCCCCCGGGAGAUUUUUUCCUCGAGCAA [U20G G61U] to CUCUCGGCAGCCAAGUUGGUUUAAGGCGCAAGACUUUAAUUUAUCACUACGAAAUCUUGAGAUCGGGCGGUCGCCUCGCCCCCCGGAGAUUUUUUCCUCGAGCAA [U8C U70G A74C G84C], the nonsense suppression falls from 0.874 to 0.0541.

Going from CUCUCGGUAGCGAAGUUGGUUUAAGGCGCAAGACUUUAAUUUAUCACUACGAAAUCUUGAGAUCGGGCGUGCGACUCGCCCCCGGGAGAUUUUUUCCUCGAGCAA [C12G U71G] to CUCUCGGUAGCCAAGUUGGUUUAAGGCGCAAGACUUUAAUUUAUCACUACGAAAUCUUGAGAUCGUGCGUUCGACUCGACCCCGGGAGAUUUUUUCCUCGAGCAA [G66U C79A], the nonsense suppression falls from 0.859 to at most 0.026.

Compared with CUCUCGGUAGCCAAGGUGGUUUAAGGCGCAAGACUUUAAUUUAUCACUACGAAAUCUUGAGAUCGGGCGAUCGACUCGCCCACGGGAGAUUUUUUCCUCGAGCAA [U16G U70A C82A], AUCUCGGUAGCCAAGUUGGUUUAAGGCGCAAGACUUUAAUUUAUCACUACGAAAUCUUGAGAUCGGGCGUUCGACUCGCCUCCGGGAGAUUUUUUCCUCGAGCAA [C1A C81U] is higher in nonsense suppression: at most 0.026 for the first, 0.045 for the second.

Compared with CUCUCGGUAGCCAAGUUGGUUUAAGGCGCAAGACUUUAAUUUAUCACUACGAAAUCUGGAGAUCGGGCGUUCGACUCGCCCCCGAGAGAUUUUUUCCUCGAGCAA [U58G G85A], CUCUCGGUAGCGAAGUUGGUAUAAGGCGCAAGACUUUAAUUUAUCACUACGAAAUCUUUAGAUCGGGCGUUCGACUCGCCCCCGGGAGAUUUUUUCCUCGAGCAA [C12G U21A G59U] is lower in nonsense suppression: 0.0573 for the first, at most 0.026 for the second.

CUCUCGGUAGCCAACUUGGUUUAAGGCGCAAGACUUUAAUUUAUCACUACGAAAUCUUGAGAUCAGGCGUUCGACUCGCCCCCGGGAGAUUUUUUCCUCGAGCAA [G15C G65A] and CUCUCGCUAGCCAAGUUGGUUUAAGGCGCAAGUCUUUAAUUUAUCACUACGAAAUCUUGAGAUCGGGCGUUCAACUCGCCCCCGGGAGAUUUUUUCCUCGAGCAA [G7C A33U G73A] cannot be ordered by nonsense suppression: at most 0.026 for the first, at most 0.026 for the second.

In the case of GUCUCGGUAGCCAAGAUGGUUUAAGGCGCAAGACUUUAAUUUAUCACUACGAAAUCUUGAGAUCGGGCGUUCGACUCGCCCCCGGGAGAUUUUUUCCUCGAGCAA [C1G U16A], the nonsense suppression is reported as 0.777.

— the RNAGym collection of RNA variant scans (doi:10.1101/gad.245936.114)
